The term MIC denotes the least concentration at which growth counts as inhibited. A low value points to greater potency. In general, inhibition refers to the change of the read-out against control, counted positive when it falls. The EC50 is the concentration needed to bring the measured effect to its halfway point.

Results on twelve compounds are retold here after paper PMC9059958 (RSC Advances, 2019).

For data set [1], the system named is S. aureus 1199B. Kind of data set: MIC against NorA expressing S. aureus 1199B. It counts as cell-based. The settings on record: Staphylococcus aureus. Put shortly: (§1)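 Broth microdilution. Overnight cultures knocked back to OD600 0.100 and grown at 37 °C to OD600 0.500. Final inoculum 4 × 10^5 CFU mL−1 in cation-adjusted MHII; S. pneumoniae in CA-MHB with 5% LHB; tetR E. coli in LB with 100 μg mL−1 ampicillin. Final DMSO 0.5% v/v. Incubated 18–20 h at 37 °C, then OD600 read. MIC is ≥90% inhibition versus untreated cells. Triplicate wells, repeated on two further plates.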

Data set [2] deals with tet^R E. coli. Put plainly: Combination. The data set is classed as cell-based, Escherichia coli. The settings on record: for Fold enhancement: tetracycline, amphiphile 20 μM, Tet^R E. coli.
Another data set deals with T1, NorA efflux pump (Staphylococcus aureus, UniProt P0A0J7).
T1 sequence (P0A0J7 1-388): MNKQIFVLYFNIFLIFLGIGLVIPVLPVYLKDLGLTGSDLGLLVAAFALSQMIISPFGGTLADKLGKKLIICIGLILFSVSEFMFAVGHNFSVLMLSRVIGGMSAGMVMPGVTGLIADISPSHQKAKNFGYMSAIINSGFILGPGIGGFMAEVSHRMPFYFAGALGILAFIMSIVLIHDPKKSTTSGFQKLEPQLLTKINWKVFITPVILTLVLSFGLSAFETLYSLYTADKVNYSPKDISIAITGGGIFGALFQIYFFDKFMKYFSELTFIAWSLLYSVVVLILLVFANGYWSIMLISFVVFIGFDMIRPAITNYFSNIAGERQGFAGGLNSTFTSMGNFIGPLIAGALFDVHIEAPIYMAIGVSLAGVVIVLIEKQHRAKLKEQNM
Put plainly: Efflux pump inhibition. The data set is classed as cell-based. The settings on record: read-out: inhibition of NorA activity, lower than for 3 or 4. Put shortly: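 S. aureus 1199B knocked back to OD600 0.550, then loaded with ethidium bromide (10 μg mL−1) plus 100 μM CCCP in MHII at OD600 1.000 for 20 min at room temperature. Spun, held on ice, warmed 5 min, adjusted to OD600 0.800. Added to wells containing test compound, CCCP or reserpine. Fluorescence read at ex 530/em 600 nm every minute for 20 min. Three runs, SD.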

Data set [3] deals with HEK-293, HeLa and Cos-7 cells. Kind of data set: Mammalian cell cytotoxicity. The data set is classed as cell-based. The settings on record: 1/2 MIC; 24 hours; XTT. The procedure, abridged: (§2)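 HEK-293, HeLa and Cos-7 cells kept in DMEM with 10% FBS and 1% penicillin–streptomycin. Seeded at 3 × 10^4 cells per well and grown 24 h to 80–90% confluence. […] XTT assay: absorbance at 450 nm, 690 nm background. Percent survival versus untreated cells, three replicates, mean ± SD.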
In general terms: Tetrazolium assays rely on reduction of a dye to a coloured formazan, in cell work by metabolically active cells.

The subject of a further data set is human hepatocytes. Put plainly: Human hepatocyte cell viability. It counts as cell-based. The settings on record: 72 h, read-out: EC50 against human hepatocytes. Put shortly:
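Human hepatocytes treated with 1–100 μM test compound, or CCCP as control, for 72 h. Survival then determined.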

The subject of data set [4] is tet^R E. coli. Kind of data set: Membrane permeability using propidium iodide and FDA. The data set is classed as cell-based, Escherichia coli. Put shortly: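 tetR E. coli grown overnight with 100 μg mL−1 ampicillin (37 °C, 200 RPM) and knocked back to OD600 0.550. Treated 30 min at half-MIC; Triton X-100 and DMSO controls; DMSO 0.5%. Washed (3000 × g, 5 min) into PBS, then stained with propidium iodide (30 μM) and fluorescein diacetate (60 μM) for 30 min at 37 °C. Washed again and imaged by confocal microscopy.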

For a further data set, the system named is HEK-293 cells. Put plainly: Mammalian cell cytotoxicity. It counts as cell-based, human. The settings on record: 1/2 MIC (4: 1 μM; colistin 0.125 μM); 24 hours; XTT.
The subject of the next data set is Cos-7 cells. Kind of data set: Mammalian cell cytotoxicity. It counts as cell-based, simian. The following applies: 1/2 MIC; 24 hours; XTT. The procedure, abridged: as §2
The next data set deals with S. aureus (control). Kind of data set: MIC screening. The data set is classed as cell-based. The settings on record: Staphylococcus aureus. The procedure, abridged:
as §1

The next data set has as its system MRSA (USA100). Put plainly: MIC screening. The following applies: Staphylococcus aureus. It counts as cell-based. The procedure, abridged:
as §1

Another data set relates to MRSA (USA 300). Put plainly: MIC screening. It counts as cell-based. The following applies: Staphylococcus aureus, MRSA|USA300. Put shortly: as §1
Another data set deals with MRSA (control). Put plainly: MIC screening. It counts as cell-based. The settings on record: Staphylococcus aureus. Put shortly: as §1
A further data set relates to S. pneumoniae (control). Kind of data set: MIC screening. It counts as cell-based. The following applies: Streptococcus pneumoniae. The procedure, abridged: as §1
The test system of another data set is MRSA. Put plainly: MIC against MRSA as stated in text. The settings on record: Staphylococcus aureus. The data set is classed as cell-based. The procedure, abridged: as §1
The test system of data set [5] is tet^R E. coli. Kind of data set: Resistance development by sequential culturing. It counts as cell-based, Escherichia coli. The following applies: 15 days. Put shortly:
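Serial passage of tetR E. coli in LB over 15 days, with minocycline as comparator. […] Each day, cells from the second-highest concentration that allowed growth were diluted 1:100 into fresh media at 0.25–4× MIC. Cultures growing above the MIC were passaged on antibiotic-free LB agar and the MIC was redetermined. Mean of three trials.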

Data set [6] has as its system S. aureus 1199B. Put plainly: Membrane permeability using propidium iodide. The data set is classed as cell-based, Staphylococcus aureus. The settings on record: 0.1% (1.6 mM).
A further data set deals with P. aeruginosa (R:Mero). Kind of data set: MIC screening. The following applies: Pseudomonas aeruginosa. It counts as cell-based. The procedure, abridged:
as §1

The next data set has as its system E. aerogenes (R:Cep). Put plainly: MIC screening. It counts as cell-based, Enterobacter aerogenes. The following applies: Klebsiella aerogenes. The procedure, abridged:
as §1

The next data set deals with E. coli (WT). Kind of data set: MIC screening. The data set is classed as cell-based. The settings on record: Escherichia coli. The procedure, abridged: as §1
The next data set concerns E. coli (Tol-). Kind of data set: MIC screening. It counts as cell-based. The following applies: Escherichia coli. The procedure, abridged:
as §1

Data set [7] can be described thus: Solubility in combination assay. The following applies: combination assay medium.
The subject of data set [8] is tet^R E. coli. Kind of data set: MIC against efflux pump expressing tet^R E. coli. It counts as cell-based. The following applies: Escherichia coli. The procedure, abridged: as §1
The next data set relates to E. faecalis (control). Put plainly: MIC screening. It counts as cell-based, Enterococcus faecalis. The procedure, abridged:
as §1

The test system of the next data set is E. faecalis (VanA). Kind of data set: MIC screening. It counts as cell-based, Enterococcus faecalis. The procedure, abridged: as §1
Data set [9] concerns tet^R E. coli. Kind of data set: Potassium transport. The settings on record: 30 μM. It counts as cell-based, Escherichia coli. The procedure, abridged: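 tetR E. coli pelleted at 2000 × g, resuspended in PBS and adjusted to OD 1.300. Stirred suspension monitored with a K+-selective electrode. Multiple test compound concentrations; mV recorded every 30 s for 15 min. [K+] calculated from a calibration curve. Total potassium pool from cells heated at 100 °C for 30 min, set as 100%. Three trials, SD.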

Setting [10] is: amphiphile at 1/2 MIC, tet^R E. coli.

Values after ≈ are worked out from the molar mass of the structure shown.

Take `CCn1cc(C(=O)O)c(=O)c2cc(F)c(N3CCNCC3)cc21` [Norfloxacin, norfloxacin]: the MIC against S. aureus 1199B [1] was determined as 64 µM (≈ 20.4 µg/mL).
Regarding `N#CC(C#N)=NNc1cccc(Cl)c1` [CCCP, carbonyl cyanide 3-chlorophenylhydrazone], in the data set on tet^R E. coli [2] (setting [10]), the “FIC index with tetracycline” value stood at 0.75 and the “increase (recovery) in activity of tetracycline” value came out at 4 fold. Besides, the inhibition at 4 µM on NorA efflux pump is approximately 30%. Further, the cytotoxicity result in [3] is “cytotoxic”. For the same compound, the EC50 in the data set on human hepatocytes was determined as 5 µM.
Regarding colistin, in the data set with tet^R E. coli [4], the “concentration that increases membrane permeability (propidium iodide)” value is not below 2000 nM. Also, the “survival of HEK-293” value in the data set on HEK-293 cells is recorded as “about 60%”. Further, the “survival of Cos-7” value in the data set on Cos-7 cells is given as “non-cytotoxic”.
`CN[C@H](CC(C)C)C(=O)N[C@H]1C(=O)N[C@@H](CC(N)=O)C(=O)N[C@H]2C(=O)N[C@H]3C(=O)N[C@H](C(=O)N[C@H](C(=O)O)c4cc(O)cc(O)c4-c4cc3ccc4O)[C@H](O)c3ccc(c(Cl)c3)Oc3cc2cc(c3O[C@@H]2O[C@H](CO)[C@@H](O)[C@H](O)[C@H]2O[C@H]2C[C@](C)(N)[C@H](O)[C@H](C)O2)Oc2ccc(cc2Cl)[C@H]1O` [Vancomycin, vancomycin]: the minimal inhibitory concentration (MIC) was 0.5 µM (≈ 0.725 µg/mL) with S. aureus (control); 1 µM (≈ 1.45 µg/mL) against MRSA (USA100); 1 µM (≈ 1.45 µg/mL) in the data set on MRSA (USA 300); 1 µM (≈ 1.45 µg/mL) with MRSA (control); less than 0.1 µM against S. pneumoniae (control); 1 to 2 µM (≈ 1.45 to 2.9 µg/mL) in the data set with MRSA.
Consider `CN(C)c1ccc(O)c2c1C[C@H]1C[C@H]3[C@H](N(C)C)C(O)=C(C(N)=O)C(=O)[C@@]3(O)C(O)=C1C2=O` [minocycline], for which, in the data set on tet^R E. coli [5], the “resistance development, increase in MIC” value stood at 40 fold.
As to Triton X-100, the Fold enhancement in the data set with tet^R E. coli [2] is listed as 2 fold. Further, the “membrane permeability (propidium iodide)” value with tet^R E. coli [4] (0.1% (1.6 mM)) and with S. aureus 1199B [6] was “increases membrane permeability” each time.
`C[C@@H](O)[C@H]1C(=O)N2C(C(=O)O)=C(S[C@@H]3CN[C@H](C(=O)N(C)C)C3)[C@H](C)[C@H]12` [Meropenem, meropenem]: the MIC in the data set on P. aeruginosa (R:Mero) was more than 166 µM; against E. aerogenes (R:Cep), less than 0.33 µM; against E. coli (WT), less than 0.33 µM; against E. coli (Tol-), less than 0.33 µM.
For `COC(=O)[C@H]1[C@H]2C[C@@H]3c4[nH]c5cc(OC)ccc5c4CCN3C[C@H]2C[C@@H](OC(=O)c2cc(OC)c(OC)c(OC)c2)[C@@H]1OC` [Reserpine, reserpine], the inhibition at 4 µM at NorA efflux pump is approximately 30%.
Regarding `CC(C)[C@@H]1NC(=O)[C@H](C)OC(=O)[C@@H](C(C)C)NC(=O)[C@@H](C(C)C)OC(=O)[C@H](C(C)C)NC(=O)[C@H](C)OC(=O)[C@@H](C(C)C)NC(=O)[C@@H](C(C)C)OC(=O)[C@H](C(C)C)NC(=O)[C@H](C)OC(=O)[C@@H](C(C)C)NC(=O)[C@@H](C(C)C)OC1=O` [Valinomycin, valinomycin], the Fold enhancement in the data set with tet^R E. coli [2] is recorded as 2 fold. Also, the solubility entry in data set [7] is recorded as “insoluble at >20 μM”.
In turn, `CN(C)[C@@H]1C(O)=C(C(N)=O)C(=O)[C@@]2(O)C(O)=C3C(=O)c4c(O)cccc4[C@@](C)(O)[C@H]3C[C@@H]12` [Tetracycline, tetracycline] had an MIC with tet^R E. coli [8] of 900 ± 50 µM (≈ 400 µg/mL).
As to `CCCCCCCCCC(=O)N[C@@H](Cc1c[nH]c2ccccc12)C(=O)N[C@H](CC(N)=O)C(=O)N[C@@H](CC(=O)O)C(=O)N[C@@H]1C(=O)NCC(=O)N[C@@H](CCCN)C(=O)N[C@@H](CC(=O)O)C(=O)N[C@H](C)C(=O)N[C@@H](CC(=O)O)C(=O)NCC(=O)N[C@H](CO)C(=O)N[C@@H]([C@H](C)CC(=O)O)C(=O)N[C@@H](CC(=O)c2ccccc2N)C(=O)O[C@@H]1C` [Daptomycin, daptomycin], the MIC with E. faecalis (control) and against E. faecalis (VanA) was 2.5 µM (≈ 4.05 µg/mL) throughout.
For the compound gramicidin-D, the Fold enhancement in the data set with tet^R E. coli [2] was 1 fold. Besides, the “K+ release, percent of total potassium pool” value in the data set on tet^R E. coli [9] was 50–60%. Besides, the solubility entry in [7] is on record as “insoluble at >20 μM”.
